Results: paper PMC4919611 (EBioMedicine, 2016)

How the values were obtained:
[1] = molecular target: T1, CBFβ-RUNX1 Runt domain binding (Homo sapiens, UniProt Q13951); experiment: FRET assay of CBFβ; conditions: inhibition of CBFβ-Runt domain binding
T1 sequence (Q13951 1-141): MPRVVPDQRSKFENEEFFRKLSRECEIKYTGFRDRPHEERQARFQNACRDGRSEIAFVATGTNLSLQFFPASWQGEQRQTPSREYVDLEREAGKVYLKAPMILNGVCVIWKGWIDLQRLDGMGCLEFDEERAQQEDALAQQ
Method in brief: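 FRET binding assay using 100 nM Cerulean-Runt domain and 100 nM Venus-CBFβ across a test compound concentration series. Read-out was the emission ratio at 525/474 nm. Run in duplicate.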

[2] = tested on: panel of 11 leukemia cell lines; experiment: Viability of a panel of 11 leukemia cell lines; assay type: cell-based; conditions: 48 h treatment, 11 cell lines
Method in brief: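 Eleven leukemia lines grown in IMDM with 10% FBS. Plated at 5 × 10^5 cells/ml and treated 48 h with test compound at several doses or DMSO. DAPI-stained; at least 2 × 10^4 events acquired by flow cytometry. Viability taken as percent DAPI-negative cells relative to control.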

[3] = tested on: CBFβ-Runt domain interaction; conditions: ref Cunningham et al., 2012; cited from earlier work
[4] = molecular target: RUNX1 Runt domain (Homo sapiens, UniProt Q01196); experiment: NMR detection of interaction with RUNX1 Runt domain; assay type: binding
[5] = molecular target: T2, CBFβ (Homo sapiens, UniProt Q13951); experiment: NMR detection of interaction with CBFβ; assay type: binding
T2 sequence (Q13951 1-141): T1 sequence (Q13951 1-141)
Method in brief: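 CBFβ (1-141) in 50 mM KPi pH 7.5, 0.1 mM EDTA, 1 mM DTT, 5% DMSO, 5% D2O. HSQC: 150 μM protein titrated with 600 μM test compound at 800 MHz; 15N/13C shift perturbations taken with versus without compound. STD: 200 μM CBFβ, 2 mM compound, 600 MHz, 25 °C, saturation 500–2000 ms, on-resonance 0.4 ppm, off-resonance 30 ppm.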

[6] = tested on: CBFβ-RUNX1 binding; conditions: ref Cunningham et al., 2012; cited from earlier work

Chain of RUNX1 Runt domain (Q01196 50-178 limits assumed): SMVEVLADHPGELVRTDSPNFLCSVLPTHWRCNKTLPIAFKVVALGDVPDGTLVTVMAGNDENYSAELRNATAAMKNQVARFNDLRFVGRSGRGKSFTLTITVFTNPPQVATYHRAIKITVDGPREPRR

SMILES | activity in the FRET assay (in words) [1] | growth inhibition / activity against leukemia cell lines (in words) [2] | effect in the alpha screen assay [3] | interaction with RUNX1 Runt domain by NMR [4] | interaction with CBFβ by NMR [5] | effect on CBFβ-RUNX1 binding in cells [6]
c1ccc(-c2nc3ccccc3[nH]2)nc1 [AI-4-88] | complete loss of activity | did not observe any activity | – | – | – | –
O=C1CN=C(c2ccc[nH]2)c2cc(Cl)ccc2N1 [Ro5-3335] | no effect | – | does not show significant effects | could not detect any interaction | could not detect any interaction | does not show an effect
